Laboratory results published in article PMC11406655 (Therapeutic Advances in Hematology, 2024).
Values joined by “and” are separate entries in the source; they are usually repeats but may differ in a detail not shown here. Identical values can stand only once.

Assays:
Format in all cases: in vivo, human
[1] = tested on: patients with relapsed and/or refractory MDS, CMML, or AML; assay: Safety: adverse events, dose-limiting toxicities and deaths
Procedure, shortened: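 Open-label, multicenter part 1 in adults with relapsed/refractory MDS, CMML or secondary AML. The 300 mg dose-expansion cohort took the test compound orally once daily with water only, at about the same time (±4 h), on every day of 28-day cycles. Deaths were split into ⩽30 days or >30 days after the last dose. The analysis covered all patients given at least one dose.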

[2] = Plasma pharmacokinetics of GSK3326595
[3] = tested on: symmetrical dimethylarginine (SDMA) in bone marrow biopsies; assay: SDMA in bone marrow biopsies by immunohistochemistry; settings: for Mean percentage decrease in SDMA in bone marrow biopsies: after 29 days of treatment
Procedure, shortened: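 Adults with relapsed/refractory MDS, CMML or secondary AML took the test compound orally once daily (400 or 300 mg) with water only, every day of 28-day cycles. Bone marrow biopsies were taken predose and 29 days after treatment began, formalin-fixed and paraffin-embedded. SDMA loss was assessed by immunohistochemistry.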

CC(=O)N1CCC(Nc2cc(C(=O)NC[C@H](O)CN3CCc4ccccc4C3)ncn2)CC1 [GSK3326595]
TEAE: AE leading to dose interruption ([1]; 400 mg, n = 13): 10 (77) n (%)
TEAE: AE leading to dose reduction ([1]; 400 mg, n = 13): 5 (38) n (%)
TEAE: AE leading to study treatment withdrawn ([1]; 400 mg, n = 13): 4 (31) n (%)
TEAE: Anemia ([1]; 400 mg, n = 13): 3 (23) n (%)
TEAE: Any AE ([1]; 400 mg, n = 13): 13 (100) n (%)
TEAE: Any SAE ([1]; 400 mg, n = 13): 11 (85) n (%)
TEAE: Decreased appetite ([1]; 400 mg, n = 13): 5 (38) n (%)
TEAE: Decreased platelet count ([1]; 400 mg, n = 13): 4 (31) n (%)
TEAE: Diarrhea ([1]; 400 mg, n = 13): 6 (46) n (%)
TEAE: Dysgeusia ([1]; 400 mg, n = 13): 3 (23) n (%)
TEAE: Dyspnea ([1]; 400 mg, n = 13): 5 (38) n (%)
TEAE: Fatal SAE ([1]; 400 mg, n = 13): 9 (69%) n (%) and 9 (69) n (%)
TEAE: Fatigue ([1]; 400 mg, n = 13): 7 (54) n (%)
TEAE: Nausea ([1]; 400 mg, n = 13): 4 (31) n (%)
Deaths >30 days from last dose of study treatment (number) ([1]; 300-mg cohort): 6
Deaths ⩽30 days from last dose of study treatment (number) ([1]; 300-mg cohort): 8
Deaths >30 days from last dose of study treatment (number) ([1]; 400-mg cohort): 5
Deaths ⩽30 days from last dose of study treatment (number) ([1]; 400-mg cohort): 6
Deaths >30 days from last dose of study treatment ([1]; Total, N = 30): 11 (37%) n (%)
Deaths ⩽30 days from last dose of study treatment ([1]; Total, N = 30): 47%
Died (during the study) ([1]; Total, N = 30): 25 (83%) n (%)
GSK3326595-related AE: decreased platelet count ([1]; Total, N = 30): 27%
GSK3326595-related AE: dysgeusia ([1]; Total, N = 30): 23%
GSK3326595-related AE: fatigue ([1]; Total, N = 30): 20%
GSK3326595-related AE: nausea ([1]; Total, N = 30): 20%
GSK3326595-related TEAE with maximum grade of 3 or 4: decreased neutrophil count ([1]; Total, N = 30): 4 (13%) n (%)
GSK3326595-related TEAE with maximum grade of 3 or 4: decreased platelet count ([1]; Total, N = 30): 6 (20%) n (%)
GSK3326595-related TEAE with maximum grade of 3 or 4: thrombocytopenia ([1]; Total, N = 30): 3 (10%) n (%)
GSK3326595-related TEAE: AE leading to study treatment withdrawn ([1]; Total, N = 30): 2 (7) n (%)
GSK3326595-related TEAE: Anemia ([1]; Total, N = 30): 3 (10%) n (%) and 3 (10) n (%)
GSK3326595-related TEAE: Any SAE ([1]; Total, N = 30): 6 (20%) n (%) and 6 (20) n (%)
GSK3326595-related TEAE: Any TEAEs ([1]; Total, N = 30): 22 (73) n (%)
GSK3326595-related TEAE: Any grade 3/4 TEAE ([1]; Total, N = 30): 13 (43) n (%)
GSK3326595-related TEAE: Decreased appetite ([1]; Total, N = 30): 4 (13%) n (%) and 4 (13) n (%)
GSK3326595-related TEAE: Decreased platelet count ([1]; Total, N = 30): 8 (27%) n (%) and 8 (27) n (%)
GSK3326595-related TEAE: Dysgeusia ([1]; Total, N = 30): 7 (23%) n (%) and 7 (23) n (%)
GSK3326595-related TEAE: Fatal SAE ([1]; Total, N = 30): 1 (3) n (%)
GSK3326595-related TEAE: Fatigue ([1]; Total, N = 30): 6 (20%) n (%) and 6 (20) n (%)
GSK3326595-related TEAE: Nausea ([1]; Total, N = 30): 6 (20%) n (%) and 6 (20) n (%)
GSK3326595-related TEAE: Neutrophil count decreased ([1]; Total, N = 30): 4 (13%) n (%) and 4 (13) n (%)
GSK3326595-related TEAE: Thrombocytopenia ([1]; Total, N = 30): 3 (10%) n (%) and 3 (10) n (%)
Patients who died during the study ([1]; Total, N = 30): 83%
SAE: anemia ([1]; Total, N = 30): 3 (10%) n (%)
SAE: febrile neutropenia ([1]; Total, N = 30): 5 (17%) n (%)
SAE: pneumonia ([1]; Total, N = 30): 4 (13%) n (%)
SAE: sepsis ([1]; Total, N = 30): 8 (27%) n (%)
SAE: thrombocytopenia ([1]; Total, N = 30): 3 (10%) n (%)
TEAE with maximum grade of 3 or 4: anemia ([1]; Total, N = 30): 8 (27%) n (%)
TEAE with maximum grade of 3 or 4: decreased neutrophil count ([1]; Total, N = 30): 7 (23%) n (%)
TEAE with maximum grade of 3 or 4: decreased platelet count ([1]; Total, N = 30): 11 (37%) n (%)
TEAE with maximum grade of 3 or 4: dyspnea ([1]; Total, N = 30): 4 (13%) n (%)
TEAE with maximum grade of 3 or 4: fatigue ([1]; Total, N = 30): 4 (13%) n (%)
TEAE with maximum grade of 3 or 4: febrile neutropenia ([1]; Total, N = 30): 6 (20%) n (%)
TEAE with maximum grade of 3 or 4: hypotension ([1]; Total, N = 30): 4 (13%) n (%)
TEAE with maximum grade of 3 or 4: pneumonia ([1]; Total, N = 30): 6 (20%) n (%)
TEAE with maximum grade of 3 or 4: thrombocytopenia ([1]; Total, N = 30): 5 (17%) n (%)
TEAE: AE leading to dose interruption ([1]; Total, N = 30): 20 (67) n (%)
TEAE: AE leading to dose reduction ([1]; Total, N = 30): 6 (20) n (%)
TEAE: AE leading to study treatment withdrawn ([1]; Total, N = 30): 7 (23) n (%)
TEAE: Anemia ([1]; Total, N = 30): 10 (33%) n (%) and 10 (33) n (%)
TEAE: Any AE ([1]; Total, N = 30): 30 (100) n (%)
TEAE: Any SAE ([1]; Total, N = 30): 23 (77) n (%)
TEAE: Decreased appetite ([1]; Total, N = 30): 9 (30%) n (%) and 9 (30) n (%)
TEAE: Decreased platelet count ([1]; Total, N = 30): 12 (40%) n (%) and 12 (40) n (%)
TEAE: Diarrhea ([1]; Total, N = 30): 13 (43%) n (%) and 13 (43) n (%)
TEAE: Dysgeusia ([1]; Total, N = 30): 10 (33%) n (%) and 10 (33) n (%)
TEAE: Dyspnea ([1]; Total, N = 30): 11 (37%) n (%) and 11 (37) n (%)
TEAE: Fatal SAE ([1]; Total, N = 30): 14 (47) n (%)
TEAE: Fatigue ([1]; Total, N = 30): 13 (43%) n (%) and 13 (43) n (%)
TEAE: Nausea ([1]; Total, N = 30): 9 (30%) n (%) and 9 (30) n (%)
TEAE: thrombocytopenia ([1]; Total, N = 30): 5 (17%) n (%)
Treatment-related SAE: decreased neutrophil count ([1]; Total, N = 30): 3 (10%) n (%)
Study treatment discontinued due to sepsis ([1]; Total, N = 30, n = 2): 7%
Dose proportionality of exposure ([2]; 300 and 400 mg): dose-proportional
half-life ([2]; human, plasma, po, 400 mg): 4 to 6 h
Tmax ([2]; human, plasma, po, 400 mg, Tmax, 300 and 400 mg once daily): ~2 h
Mean percentage decrease in SDMA in bone marrow biopsies ([3]; 300-mg cohort, 7 patients): 84.63%
Mean percentage decrease in SDMA in bone marrow biopsies ([3]; 400-mg cohort, 4 patients): 85.75%
Maximum observed decrease in tumor SDMA ([3]; day 29, 300-mg cohort): 97.8%
Maximum observed decrease in tumor SDMA ([3]; day 29, 400-mg cohort): 100%
